Results reported in ChEMBL document CHEMBL4261533, “Identification of potent cholecystokinin-B receptor antagonists: synthesis, molecular modeling and anti-cancer activity against pancreatic cancer cells” (Medchemcomm, 2017).
Calls of active or inactive are those of the source. No cut-off for these calls is given here.

Assays:
MIA PaCa-2 [1] = experiment: Cytotoxicity against human MIAPaCa2 cells assessed as reduction in cell viability after 24 hrs by MTT assay; type: functional, cell-based; details: MIA PaCa-2, 24 h
Summary of the method: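 MiaPaca-2 cells seeded at 1000/well, incubated 24 h at 37 °C, 5% CO2, then exposed to varying compound concentrations in 200 μL standard growth medium for 24 h. MTT (5 mg/mL stock in PBS) added for 4 h at 37 °C. Formazan dissolved in DMSO, absorbance read at 540 nm. IC50 taken from dose–response graphs.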

[2] = biological target: T1, Gastrin/cholecystokinin type B receptor (Mus musculus) (UniProt P56481); experiment: Inhibition of CCK-B receptor in lumen perfused albino mouse stomach assessed as reduction in boc-pentagastrin-induced gastric acid secretion after 45 mins relative to control; type: functional
T1 sequence (whole entry): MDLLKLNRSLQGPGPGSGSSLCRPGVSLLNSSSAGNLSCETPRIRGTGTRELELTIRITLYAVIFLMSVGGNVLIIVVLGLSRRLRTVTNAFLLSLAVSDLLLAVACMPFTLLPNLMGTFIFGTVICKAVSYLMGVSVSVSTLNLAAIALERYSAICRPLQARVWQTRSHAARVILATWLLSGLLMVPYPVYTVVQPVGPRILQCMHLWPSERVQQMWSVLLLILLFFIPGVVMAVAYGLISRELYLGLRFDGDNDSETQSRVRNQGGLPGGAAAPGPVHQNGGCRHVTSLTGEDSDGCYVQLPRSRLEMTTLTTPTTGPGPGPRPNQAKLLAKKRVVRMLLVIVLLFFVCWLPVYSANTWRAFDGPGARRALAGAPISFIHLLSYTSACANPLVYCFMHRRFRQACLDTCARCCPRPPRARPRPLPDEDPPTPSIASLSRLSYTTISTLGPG
Summary of the method: (§1)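 Whole stomach excised from albino mice (25–30 g), lumen-perfused in an organ bath. Effluent pH monitored continuously with a pH probe. Acid output driven by sub-maximal Boc-pentagastrin (10 nM), measured before and 45 min after incubation with test compound. Percentage inhibition calculated.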

[3] = biological target: T1, Gastrin/cholecystokinin type B receptor (Mus musculus); experiment: Inhibition of CCK-B receptor in lumen perfused albino mouse stomach assessed as reduction in boc-pentagastrin-induced gastric acid secretion at 100 nM after 45 mins relative to control; type: functional; summary of the method: as §1
[4] = biological target: T2, Gastrin/cholecystokinin type B receptor (Rattus norvegicus, UniProt P30553); experiment: Displacement of [125I]-BH-CCK-8 from CCK-B receptor in rat cerebral cortex plasma membrane after 1 hr by liquid scintillation counting method; type: cell membranes
T2 sequence (P30553 whole entry): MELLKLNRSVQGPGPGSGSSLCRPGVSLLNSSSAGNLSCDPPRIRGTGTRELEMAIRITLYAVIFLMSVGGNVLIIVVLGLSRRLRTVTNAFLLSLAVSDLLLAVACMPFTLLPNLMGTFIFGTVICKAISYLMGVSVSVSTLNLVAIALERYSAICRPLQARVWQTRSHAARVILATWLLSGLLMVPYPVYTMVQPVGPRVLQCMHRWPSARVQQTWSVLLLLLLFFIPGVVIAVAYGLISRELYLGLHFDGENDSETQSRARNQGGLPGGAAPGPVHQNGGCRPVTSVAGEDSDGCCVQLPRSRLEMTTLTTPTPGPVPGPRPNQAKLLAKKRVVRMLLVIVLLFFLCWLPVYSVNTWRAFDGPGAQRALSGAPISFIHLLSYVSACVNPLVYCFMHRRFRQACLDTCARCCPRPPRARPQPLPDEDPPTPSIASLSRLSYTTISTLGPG
Summary of the method: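 Rat cerebral cortex plasma membrane (100 μg per tube), receptor solubilized in detergent. Non-specific binding defined with 1 μM unlabeled CCK-8s. Bound and free ligand separated on filter mats, counted by liquid scintillation. IC50 by non-linear least-squares fitting.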

MIA PaCa-2 [5] = experiment: Cytotoxicity against human MIAPaCa2 cells assessed as reduction in cell viability at 1 to 10 uM after 72 hrs by MTT assay; type: functional, cell-based
MIA PaCa-2 [6] = experiment: Inhibition of boc-pentagastrin-induced cell proliferation in human MIAPaCa2 cells at 1 to 10 uM up to 120 hrs by MTT assay; type: functional, cell-based
Summary of the method: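 MiaPaca-2 cells seeded at 4000/well in 10% FCS-DMEM, then made quiescent for 24 h in incomplete medium. Boc-pentagastrin and/or antagonist (1 or 10 μM) added in incomplete medium; medium with the same concentrations replaced daily. MTT read after 48–120 h, absorbance at 540 nm. DMSO control at each time point set as 100%.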

[7] = biological target: T1, Gastrin/cholecystokinin type B receptor (Mus musculus); experiment: Inhibition of CCK-B receptor in lumen perfused albino mouse stomach assessed as reduction in boc-pentagastrin-induced gastric acid secretion at 300 nM after 45 mins relative to control; type: functional; summary of the method: as §1
[8] = biological target: T1, Gastrin/cholecystokinin type B receptor (Mus musculus); experiment: Inhibition of CCK-B receptor in lumen perfused albino mouse stomach assessed as reduction in boc-pentagastrin-induced gastric acid secretion at 1 uM after 45 mins relative to control; type: functional; summary of the method: as §1
[9] = biological target: T3, Gastrin/cholecystokinin type B receptor (Homo sapiens, UniProt P32239); experiment: Displacement of [125I]-gastrin17 from CCK-B receptor (unknown origin)
T3 sequence (P32239 whole entry): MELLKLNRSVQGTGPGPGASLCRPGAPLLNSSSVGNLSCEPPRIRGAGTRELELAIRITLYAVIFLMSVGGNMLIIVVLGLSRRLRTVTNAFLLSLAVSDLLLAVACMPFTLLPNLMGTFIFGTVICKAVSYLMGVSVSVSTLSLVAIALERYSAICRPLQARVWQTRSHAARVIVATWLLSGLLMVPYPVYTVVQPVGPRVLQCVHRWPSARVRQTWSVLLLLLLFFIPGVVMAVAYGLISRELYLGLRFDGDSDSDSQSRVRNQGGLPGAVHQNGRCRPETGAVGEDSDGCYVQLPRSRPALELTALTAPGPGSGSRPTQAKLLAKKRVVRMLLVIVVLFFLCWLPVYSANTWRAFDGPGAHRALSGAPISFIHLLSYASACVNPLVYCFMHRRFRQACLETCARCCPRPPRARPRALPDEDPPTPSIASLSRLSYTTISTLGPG

Structure (SMILES)	inhibition [2]	inhibition [3] [%]	IC50 [4] [nM]	inhibition [7] [%]	inhibition [8] [%]	IC50 (MIA PaCa-2 [1]) [µM]	Activity (MIA PaCa-2 [5])	inhibition (MIA PaCa-2 [6])	IC50 [9] [nM]
O=C(O)c1cccc(NC(=S)NNc2nc3ccccc3c(=O)n2-c2ccccc2)c1	Dose-dependent effect		975		48	180			
O=C(O)c1cccc(NC(=S)NNc2nc3ccccc3c(=O)n2-c2cccc(Br)c2)c1	Dose-dependent effect	62	8.64			150			
CNc1cccc(NC(=O)NC2N=C(c3ccccn3)c3ccccc3N(CC(=O)C(C)(C)C)C2=O)c1 (stereo not drawn)									0.1
CCOc1ccc(-n2c(NNC(=S)Nc3ccc(Br)cc3)nc3ccccc3c2=O)cc1	Dose-dependent effect	39	2			10	Active	Active	
CCOc1ccc(-n2c(NNC(=S)Nc3cccc(C(=O)O)c3)nc3ccccc3c2=O)cc1	Dose-dependent effect	58	0.66			280			
CCOc1ccc(-n2c(NNC(=S)Nc3ccc(Cl)cc3)nc3ccccc3c2=O)cc1	Dose-dependent effect	58	11.5			250			
CCOc1ccc(NC(=S)NNc2nc3ccccc3c(=O)n2-c2ccc(Cl)cc2)cc1	Dose-dependent effect	53	9.71			80			
Cc1cccc(NC(=O)NC2N=C(c3ccccc3)c3ccccc3N(C)C2=O)c1 (stereo not drawn)						0.0018			

Second part, led by results:

inhibition [2]	inhibition [3] [%]	IC50 [4] [nM]	inhibition [7] [%]	inhibition [8] [%]	Structure (SMILES)	IC50 (MIA PaCa-2 [1]) [µM]	Activity (MIA PaCa-2 [5])	inhibition (MIA PaCa-2 [6])	IC50 [9] [nM]
Dose-dependent effect	62	19.5			O=C1Nc2ccccc2/C1=N/Nc1nc2ccccc2c(=O)n1-c1cccc(Br)c1	200			
Dose-dependent effect		56.5	67		Cc1ccc(-n2c(N/N=C3\C(=O)Nc4ccccc43)nc3ccccc3c2=O)cc1	10	Active	Active	
Dose-dependent effect	48	17.4			CCOc1ccc(-n2c(N/N=C3\C(=O)Nc4ccccc43)nc3ccccc3c2=O)cc1	80			
Dose-dependent effect	58	384			O=C1Nc2ccccc2/C1=N/Nc1nc2ccccc2c(=O)n1-c1cccc(Cl)c1	92			
Dose-dependent effect	39	0.2			O=C(O)c1cccc(NC(=S)NNc2nc3ccccc3c(=O)n2-c2ccc(Br)cc2)c1	200			
Dose-dependent effect	58				O=C1Nc2ccccc2/C1=N/Nc1nc2ccccc2c(=O)n1-c1ccc(Cl)cc1	100			
